A selection: hits, their analogues and other compounds. The true share with any hit is near 2.4%.
NPY-Y1 PAM-ag = NPY-Y1 receptor potentiators or agonists, primary screen, cell-based; 220,000 tested, 0.37% active; AID 1304, 2008; NPY-Y1 expressing cells, potentiator/agonist activation; activation, % at 3.6 µM; in the data active = activation above about 33%, passing the limit was not always enough;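 also: cells stimulated with NPY at EC10 then isoproterenol at EC100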
NPY-Y1 antag = NPY-Y1 receptor antagonists, primary screen, cell-based | Neuropeptide Y receptor type 1 (Homo sapiens), P25929 | HEK293-CNG Y1 cells, membrane potential fluorescence; NPY at EC95, then isoproterenol | inhibition, % at 3.6 µM | 200,000 tested, 1% active | AID 1040, 2008;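 active = inhibition above the campaign mean inhibition of all tested compounds plus 3 SD, cut at about 20% in these data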
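Benchmarks – high control isoproterenol alone, low control NPY with isoproterenol · Material – HEK293 Y1/CNG channel cell line · Times – dye 3 h, compound 60 min room temperature, stimulation 45 min · Probe or stimulus – NPY (25 nM), isoproterenol (1 µM), Ro 20-1724 (25 µM) · Evaluation – % inhibition of NPY effect · Signal – fluorescence, membrane potential probe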
S1P4 ag = S1P4 receptor agonists, primary screen, cell-based; S1P4-expressing cell line, agonist reporter assay; activation, % at 4.98 µM; 220,000 tested, 0.35% active; in the data active = activation above about 11%
NPY-Y2 antag = NPY-Y2 receptor antagonists, primary screen, cell-based; 140,000 tested, 0.99% active; AID 793, 2007; inhibition, % at 2.7 µM; NPY-Y2 expressing cells, antagonist mode; in the data active = inhibition above about 17%
Target sequence (P49146 whole entry, looked up): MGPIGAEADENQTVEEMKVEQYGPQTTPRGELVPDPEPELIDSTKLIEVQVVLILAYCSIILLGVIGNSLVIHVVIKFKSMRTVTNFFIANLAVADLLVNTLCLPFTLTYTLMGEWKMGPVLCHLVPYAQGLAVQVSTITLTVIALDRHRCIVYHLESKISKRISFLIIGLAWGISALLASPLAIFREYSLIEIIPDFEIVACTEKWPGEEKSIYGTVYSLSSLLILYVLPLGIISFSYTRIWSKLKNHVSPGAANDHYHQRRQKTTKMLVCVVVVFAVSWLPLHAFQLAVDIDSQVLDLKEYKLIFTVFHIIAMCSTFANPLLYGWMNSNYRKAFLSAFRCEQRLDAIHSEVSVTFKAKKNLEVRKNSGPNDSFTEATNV
S1P4 antagonist = S1P4 receptor antagonists, primary screen, cell-based | Sphingosine 1-phosphate receptor 4 (Homo sapiens), O95977 | S1P4-expressing cells, antagonist mode, reporter read-out | inhibition, % at 4.98 µM | 220,000 tested, 0.26% active | AID 1510, 2009; in the data active = inhibition above about 29%
NPY2 pot ag = NPY-Y2 potentiators or agonists, primary screen, cell-based; 220,000 tested, 0.45% active; Neuropeptide Y receptor type 2 (Homo sapiens), P49146; cells expressing NPY-Y2, potentiator/agonist read-out; activation, % at 3.6 µM; in the data active = activation above about 27%;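 also: cells stimulated with NPY near EC25 plus isoproterenol at EC100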
S1P4 ag conf = S1P4 receptor agonists, retest, confirmation, cell-based, high throughput. shares compounds with S1P4 ag. S1P4 agonist cell-based reporter assay. activation, % at 4.98 µM. 740 tested, 7% active. AID 1523, 2009; in the data active = activation above about 12%
S1P1 agonist = S1P1 receptor agonists, human, counter-screen for S1P4 agonist project, cell-based; S1P1 agonist cell-based assay, activation; 740 tested, 4% active; AID 1563, 2009; activation, % at 4.98 µM; shares compounds with S1P4 ag; in the data active = activation above about 21%
A number is an active result; . = inactive; / = not tested or not shown.

SMILES | NPY-Y1 PAM-ag | NPY-Y1 antag | S1P4 ag | NPY-Y2 antag | S1P4 antagonist | NPY2 pot ag | S1P4 ag conf | S1P1 agonist
CCCNC(=O)Cn1nc([N+](=O)[O-])c([N+](=O)[O-])c1C | . | . | 14 | . | . | . | . | .
COC(=O)c1cc(NC(=O)c2ccc(OC)cc2)c(=O)oc1C | . | . | . | / | . | . | / | /
Cc1c(/C=N/NC(=O)c2ccc(Br)o2)cnn1C | . | / | . | / | . | . | / | /
CC(C)n1c(=N)c(C(=O)NCCc2ccccc2)cc2c(=O)n3ccccc3nc21 | . | . | 18 | . | . | . | 14 | 36
CCC(C)NCCCOc1ccc([N+](=O)[O-])cc1 (centres undefined) | . | . | 58 | . | . | . | . | .
O=c1cc(N2CCCCC2)nc2n1CCCS2 | . | . | 25 | . | . | . | . | .
CN(C)S(=O)(=O)c1cc(NC(=O)CNCCN2CCOCC2)ccc1Cl | . | / | . | / | . | . | / | /
COc1ccc(/C=C/C(=O)Nc2nonc2NC(C)=O)cc1 | . | . | 38 | . | . | . | . | .
CCCS(=O)(=O)N1CCCC(C(=O)NCC(OC)OC)C1 (centres undefined) | . | . | . | / | . | . | / | /
COc1ccc(-c2c(C)n([O-])c3c([n+]2=O)CCCCC3)cc1OC | . | . | . | / | . | . | / | /
C=CCc1cccc2cc(C(=O)N3CCN(c4ccccn4)CC3)c(=O)oc12 | . | . | . | / | . | . | / | /
c1ccc(CC2CCCNC2)cc1 (centres undefined) | . | . | 49 | / | . | . | . | .
CCN(CC)CCN1C(=O)C(=O)/C(=C(/O)c2c(C)[nH]c(C(=O)OC)c2C)C1c1ccc(C)o1 (centres undefined) | . | / | . | / | . | . | / | /
COC(=O)c1ccc(NC(=O)CCn2c(=O)oc3ccccc32)cc1 | . | . | 13 | . | . | . | . | .
COc1ccc(CCNC(=O)COC(=O)C23CC4CC(CC(C4)C2)C3)cc1 | . | . | 11 | . | . | . | . | .
Cc1ccc(Cl)cc1NC1=C/C(=N\S(=O)(=O)c2cccs2)c2ccccc2C1=O | . | . | . | . | . | . | / | /
Cc1cccc[n+]1CC(=O)/C=C1\N(C)c2ccccc2C1(C)C | . | . | 21 | . | . | . | . | .
COc1cccc2cc(C(C)OC(=O)Nc3ccc(C)cc3)oc12 (centres undefined) | . | . | . | / | . | . | / | /
CCOC(=O)Cn1c(=O)oc2cc(S(=O)(=O)NC(C)(C)CC)ccc21 | . | / | . | / | . | . | / | /
Cc1ccc(-n2nnnc2-c2ccccc2)cc1 | . | . | . | / | . | . | / | /
Cc1ccc(-n2ncc3c(=O)n(CC(=O)OCc4ccccc4)cnc32)cc1 | . | . | 17 | . | . | . | . | .
CCN1C(=O)/C(=C/c2ccc(C)o2)N(C)C1=S | . | . | . | . | . | . | / | /
O=C(COC(=O)c1cccc(C(F)(F)F)c1)NCc1ccccc1 | . | . | 23 | . | . | . | . | .
COCCCn1c(=N)c(C(=O)NC2CCCCC2)cc2c(=O)n3ccccc3nc21 | . | . | 13 | 20 | . | . | . | .
C/C(=N\NC(=O)CC#N)c1cc2ccc(O)cc2oc1=O | . | . | 57 | / | . | . | . | .
SMILES | NPY-Y1 PAM-ag | NPY-Y1 antag | S1P4 ag | NPY-Y2 antag | S1P4 antagonist | NPY2 pot ag | S1P4 ag conf | S1P1 agonist
O=C(COC(=O)c1ccc(Br)cc1)NCc1ccccc1 | . | . | 15 | . | . | . | . | .
CC(C)CCN(CCC(C)C)C(CO)(CO)CO | . | . | . | / | . | . | / | /
C(=C\c1nccc2c1[nH]c1ccccc12)/c1ccccc1 | . | / | 11 | / | . | . | . | .
Cc1nn(Cc2ccccc2)c(Cl)c1/C=C/C(=O)OC(C)C(=O)N1CCCC1 (centres undefined) | . | . | . | / | . | . | / | /
CCCN(CCC)C(C)C(=O)NCC1(c2ccccc2)CCCC1 (centres undefined) | . | . | . | / | . | . | / | /
CCOC(=O)c1sc(-c2ccccc2)cc1NC(=O)Nc1ccccc1 | . | . | 25 | . | . | . | . | .
CC1=CC(C)(C)[N+](C)=CN1c1ccccc1 | . | . | 33 | . | . | . | . | .
CCOC(=O)N1CCC(NC(=O)CSCc2nc(-c3sccc3C)oc2C)CC1 | . | . | . | . | . | . | / | /
CCN(CC)C(=O)C1CCCN(Cc2ccccc2)C1 (centres undefined) | . | . | 22 | . | . | . | . | .
OCC(O)C1OC(Nc2ccc(Cl)cc2)C(O)C1O (centres undefined) | . | / | 71 | / | . | . | . | .
C#CC(CC)(CC)NC(=O)NC1CCCCC1 | . | . | . | / | . | . | / | /
NNC1=N[C@H]2CS(=O)(=O)C[C@H]2S1 | . | . | . | . | . | . | / | /
COc1ccc(C(=O)Nc2cccc(C(C)=O)c2)cc1S(=O)(=O)N1CCOCC1 | . | . | 24 | . | . | . | . | .
CCOCCN(C(=O)COC)c1cccc(OC)c1 | . | . | 26 | . | . | . | . | .
Cc1ccc(-c2noc(-c3ccccc3C(=O)NCc3ccco3)n2)cc1 | . | / | . | / | . | . | / | /
NS(=O)(=O)c1ccc(CCNCC(=O)N2CCC(Cc3ccccc3)CC2)cc1 | . | / | . | / | . | . | / | /
Cc1cc(C)cc(NC(=O)CSc2nnc(-c3ccc(S(=O)(=O)N4CCCC4)cc3)o2)c1 | . | . | 11 | . | . | . | . | .
CCOc1ccc(NC(=S)/C(=C(\[O-])c2ccc(C)c([N+](=O)[O-])c2)[n+]2ccccc2)cc1 | . | . | . | . | . | . | / | /
CC(NC(=S)NCc1ccc(F)cc1)C12CC3CC(CC(C3)C1)C2 (centres undefined) | . | . | . | / | . | . | / | /
Cc1ccc(NC(=O)COc2ccccc2C(=O)NCCN(C)C)cc1 | . | . | . | / | . | . | / | /
COc1cccc(CC(NC(C)=O)C(=O)NC2CCN(c3c(Cc4ccccc4)c(C)nc4ncnn34)CC2)c1OC (centres undefined) | . | . | 14 | . | . | . | . | .
Fc1ccc(-c2nnc3ccccn23)cc1 | . | . | 29 | / | . | . | . | .
O=C(CN1CCOCC1)Nc1scc2c1c(=O)oc1ccccc12 | . | / | 23 | / | . | . | . | .
Cc1ccc(/C=C/C(=O)O)cc1S(=O)(=O)NC1CCS(=O)(=O)C1 (centres undefined) | . | . | . | / | . | . | / | /
Cc1nc(-c2cccc(NS(=O)(=O)c3cccc4ccccc34)c2)cs1 | . | . | 12 | . | . | . | . | .
CCN(CC)S(=O)(=O)c1ccc(N2CCOCC2)c(NC(=O)c2cc([N+](=O)[O-])ccc2Cl)c1 | . | . | . | / | . | . | / | /
CCOC(=O)CS(=O)(=O)c1ccc(O)cc1 | . | . | 22 | / | . | . | . | .
